Reference: ChEMBL document CHEMBL5325428 (Eur J Med Chem, 2023)

Legend:
[1] = tested on: SARS-CoV-2; assay: Antiviral activity against SARS-CoV-2 Wuhan-HU-1 infected in HEK293T cells assessed as inhibition of viral replication incubated for 30 hrs by luciferase reporter gene assay; format: functional, organism-based; details: Severe acute respiratory syndrome coronavirus 2, Wuhan-HU-1, HEK-293T
Summary of the method: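 This is a non-infectious Wuhan-Hu-1 replicon system, not infectious virus. Replicon RNA was electroporated into 293T cells, which were then incubated for 30 h with compound at 2, 0.5, 0.1 and 0.02 µM or with 0.1% DMSO. Read-out was luciferase activity. Values are mean ± SD.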

[2] = Cytotoxicity against human HEK293T cells assessed as reduction in cell viability incubated for 72 hrs by CytoTox 96 nonradioactive assay; format: toxicity, cell-based, HEK-293T
[3] = Inhibition of MERS-CoV 3CLpro using FAM-SAVLQ as substrate preincubated with enzyme for 1 hr followed by susbtrate addition and measured after 1 hr by FRET assay; parameters: species or system Middle East respiratory syndrome-related coronavirus
[4] = biological target: Replicase polyprotein 1ab (Severe acute respiratory syndrome coronavirus 2, UniProt P0DTD1); assay: Inhibition of N-terminal His6-tagged full length SARS-CoV-2 3CLpro using FAM-SAVLQ as substrate preincubated with enzyme for 1 hr followed by susbtrate addition and measured after 1 hr by FRET assay
[5] = biological target: T1, Cathepsin G (Homo sapiens, UniProt P08311); assay: Inhibition of human Cathepsin G; format: toxicity
T1 sequence (P08311 whole entry): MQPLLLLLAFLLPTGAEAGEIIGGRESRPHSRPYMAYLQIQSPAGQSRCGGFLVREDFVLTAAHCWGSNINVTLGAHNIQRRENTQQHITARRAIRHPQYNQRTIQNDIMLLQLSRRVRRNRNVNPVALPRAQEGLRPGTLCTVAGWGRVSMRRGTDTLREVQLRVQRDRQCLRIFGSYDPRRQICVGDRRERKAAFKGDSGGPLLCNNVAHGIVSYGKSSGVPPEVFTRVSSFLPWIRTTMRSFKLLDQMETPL
Summary of the method: (§1)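 Commercial purified human proteases were assayed following the manufacturers' procedures. IC50 values are mean ± SD.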

[6] = biological target: Cathepsin B (Homo sapiens, UniProt P07858); assay: Inhibition of human Cathepsin B; format: toxicity; summary of the method: as §1
[7] = biological target: Cathepsin D (Homo sapiens, UniProt P07339); assay: Inhibition of human Cathepsin D; format: toxicity; summary of the method: as §1
[8] = biological target: Procathepsin L (Homo sapiens, UniProt P07711); assay: Inhibition of human Cathepsin L; format: toxicity; summary of the method: as §1
[9] = biological target: T2, Neutrophil elastase (Homo sapiens, UniProt P08246); assay: Inhibition of human neutrophil elastase; format: toxicity; summary of the method: as §1
T2 sequence (P08246 whole entry): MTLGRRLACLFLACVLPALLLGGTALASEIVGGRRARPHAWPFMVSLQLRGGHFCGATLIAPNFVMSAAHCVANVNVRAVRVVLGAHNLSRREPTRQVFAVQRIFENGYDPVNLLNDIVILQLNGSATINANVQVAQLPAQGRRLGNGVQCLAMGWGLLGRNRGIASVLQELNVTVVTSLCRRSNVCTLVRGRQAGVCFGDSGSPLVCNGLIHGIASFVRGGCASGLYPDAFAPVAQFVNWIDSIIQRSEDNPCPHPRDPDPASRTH

[10] = biological target: Prothrombin (Homo sapiens, UniProt P00734); assay: Inhibition of human thrombin; format: toxicity; summary of the method: as §1
[11] = biological target: chymotrypsin (Homo sapiens, UniProt P17538+P40313+Q6GPI1+Q99895); assay: Inhibition of human chymotrypsin; format: toxicity; summary of the method: as §1
[12] = tested on: Feline infectious peritonitis virus; assay: Antiviral activity against FIPV 1146 infected in CRFK cells assessed as inhibition of viral replication incubated for upto 168 hrs by TCID50 method; format: functional, organism-based; details: Alphacoronavirus 1, 1146, CRFK
Summary of the method: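 Crandell-Rees feline kidney cells infected with FIPV-1146; test compounds added to the medium at various concentrations. EC50 was fitted from the dose-dependent inhibition curve with a variable slope. Values are mean ± SD.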

[13] = Safety index, ratio of CC50 for cytotoxicity against human HEK293T cells to EC50 for antiviral activity against SARS-CoV-2 Wuhan-HU-1 infected in HEK293T cells; format: toxicity, cell-based; details: read-out: Ratio CC50/EC50
Summary of the method: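 In vitro safety index was calculated as the 293T CC50 divided by the SARS-CoV-2 replicon EC50.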

Sequence of Procathepsin L (P07711 whole entry): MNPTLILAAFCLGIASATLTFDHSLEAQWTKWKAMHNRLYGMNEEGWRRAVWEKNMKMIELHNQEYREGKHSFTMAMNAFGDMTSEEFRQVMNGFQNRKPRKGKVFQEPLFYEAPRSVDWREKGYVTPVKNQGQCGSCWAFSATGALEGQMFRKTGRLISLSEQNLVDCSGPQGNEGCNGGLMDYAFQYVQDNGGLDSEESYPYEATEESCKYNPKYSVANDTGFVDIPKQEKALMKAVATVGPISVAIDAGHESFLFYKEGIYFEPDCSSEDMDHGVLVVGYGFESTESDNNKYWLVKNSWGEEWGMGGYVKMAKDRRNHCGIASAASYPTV
Sequence of Cathepsin D (P07339 65-162 limits assumed): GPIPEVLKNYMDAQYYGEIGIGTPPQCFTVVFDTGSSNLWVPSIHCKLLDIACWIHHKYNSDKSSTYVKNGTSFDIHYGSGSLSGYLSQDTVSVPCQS
Sequence of Cathepsin D (P07339 169-412 limits assumed): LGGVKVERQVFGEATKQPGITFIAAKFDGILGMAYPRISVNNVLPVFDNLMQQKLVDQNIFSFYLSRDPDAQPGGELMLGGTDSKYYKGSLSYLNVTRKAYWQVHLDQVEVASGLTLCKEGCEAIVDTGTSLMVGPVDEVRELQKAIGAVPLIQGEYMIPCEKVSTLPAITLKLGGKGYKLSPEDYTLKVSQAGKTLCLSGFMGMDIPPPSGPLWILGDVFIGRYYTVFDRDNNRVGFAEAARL

Row | SMILES | EC50 [1] [nM] | CC50 at 72 h [2] [nM] | IC50 [3] [nM] | IC50 [4] [nM] | also measured
1 | CC(C)C[C@H](NC(=O)OCc1ccccc1)C(=O)N[C@@H](C[C@@H]1CCNC1=O)C(O)S(=O)(=O)O (stereo partly drawn) | 27 | – | – | – | –
2 | CC(C)C[C@H](NC(=O)OCc1ccccc1)C(=O)N[C@H](C=O)C[C@@H]1CCNC1=O | 31 | […] | 280 | – | –
3 | CC(C)C[C@H](NC(=O)OCC(C)(C)Sc1ccc(F)cc1)C(=O)N[C@H](C=O)C[C@@H]1CCNC1=O | – | > 50000 | 190 | 170 | –
4 | CC(C)C[C@H](NC(=O)OCC(C)(C)Oc1ccc(F)cc1)C(=O)N[C@H](C=O)C[C@@H]1CCNC1=O | – | > 50000 | – | 220 | IC50 [5]: > 50000 nM; IC50 [6]: 1900 nM; IC50 [7]: > 50000 nM; IC50 [8]: 30 nM; IC50 [9]: > 50000 nM; IC50 [10]: > 50000 nM; IC50 [11]: > 50000 nM; EC50 [12]: 70 nM
5 | CC(C)C[C@H](NC(=O)OCC(C)(C)Oc1ccc(F)cc1)C(=O)N[C@@H](C[C@@H]1CCNC1=O)C(O)S(=O)(=O)O (stereo partly drawn) | – | > 50000 | 40 | 230 | –
6 | CC(C)C[C@H](NC(=O)OCC(C)(C)Sc1nc2ccccc2[nH]1)C(=O)N[C@H](C=O)C[C@@H]1CCNC1=O | – | > 50000 | 120 | 300 | –
7 | [2H]C([2H])(OC(=O)N[C@@H](CC(C)C)C(=O)N[C@@H](C[C@@H]1CCNC1=O)C(O)S(=O)(=O)[O-])C(C)(C)Oc1ccc(Cl)cc1.[Na+] (stereo partly drawn) | 12 | > 50000 | 20 | 170 | selectivity ratio [13]: 3330
8 | CC(C)C[C@H](NC(=O)OCC(C)(C)Sc1cccc(Cl)c1)C(=O)N[C@@H](C[C@@H]1CCNC1=O)C(O)S(=O)(=O)O (stereo partly drawn) | 11 | > 50000 | 100 | 170 | selectivity ratio [13]: 3330
9 | CC(C)C[C@H](NC(=O)OCC(C)(C)Sc1ccccc1)C(=O)N[C@H](C#N)C[C@@H]1CCNC1=O | 60 | > 50000 | 410 | 490 | IC50 [5]: > 50000 nM; IC50 [6]: 2600 nM; IC50 [7]: > 50000 nM; IC50 [8]: 30 nM; IC50 [9]: > 50000 nM; IC50 [10]: > 50000 nM; IC50 [11]: > 50000 nM; EC50 [12]: 1320 nM
10 | CC(C)C[C@H](NC(=O)OCC(C)(C)Sc1ccccc1)C(=O)N[C@@H](C[C@@H]1CCNC1=O)C(O)(C(=O)NC1CC1)S(=O)(=O)O (stereo partly drawn) | 70 | > 50000 | 180 | 450 | –
11 | CC(C)C[C@H](NC(=O)OCC(C)(C)Sc1cccc(F)c1)C(=O)N[C@H](C=O)C[C@@H]1CCNC1=O | 9 | > 50000 | 100 | 140 | selectivity ratio [13]: 3330
12 | CC(C)C[C@H](NC(=O)OCC(C)(C)Oc1ccc(Cl)cc1)C(=O)N[C@H](C=O)C[C@@H]1CCNC1=O | – | > 50000 | 20 | 460 | –
13 | CC(C)C[C@H](NC(=O)OCC(C)(C)Oc1ccccc1)C(=O)N[C@@H](C[C@@H]1CCNC1=O)C(O)S(=O)(=O)O (stereo partly drawn) | – | > 50000 | 20 | 240 | –
14 | CC(C)C[C@H](NC(=O)OCC(C)(C)Sc1ccccc1)C(=O)N[C@@H](C[C@@H]1CCNC1=O)C(O)S(=O)(=O)O (stereo partly drawn) | 10 | > 50000 | – | 90 | selectivity ratio [13]: 3330
15 | CC(C)C[C@H](NC(=O)OCC(C)(C)Oc1cccc(F)c1)C(=O)N[C@H](C=O)C[C@@H]1CCNC1=O | – | > 50000 | 50 | 200 | –
16 | CC(C)C[C@H](NC(=O)OCC(C)(C)Oc1cccc(F)c1)C(=O)N[C@@H](C[C@@H]1CCNC1=O)C(O)S(=O)(=O)O (stereo partly drawn) | – | > 50000 | 40 | 120 | –
17 | [2H]C([2H])(OC(=O)N[C@@H](CC(C)C)C(=O)N[C@@H](C[C@@H]1CCNC1=O)C(O)S(=O)(=O)[O-])C(C)(C)Oc1cccc(Cl)c1.[Na+] (stereo partly drawn) | – | > 50000 | 70 | 280 | –

Row | SMILES | EC50 [1] [nM] | CC50 at 72 h [2] [nM] | IC50 [3] [nM] | IC50 [4] [nM] | also measured
18 | CC(C)C[C@H](NC(=O)OCC(C)(C)Oc1cccc(Cl)c1)C(=O)N[C@@H](C[C@@H]1CCNC1=O)C(O)S(=O)(=O)O (stereo partly drawn) | 14 | > 50000 | 20 | 210 | selectivity ratio [13]: 3330
19 | CC(C)C[C@H](NC(=O)OCCSc1ccccc1)C(=O)N[C@H](C=O)C[C@@H]1CCNC1=O | – | > 50000 | 140 | 320 | –
20 | CC(C)C[C@H](NC(=O)OCC(C)(C)Sc1nc2ccccc2[nH]1)C(=O)N[C@@H](C[C@@H]1CCNC1=O)C(O)S(=O)(=O)O (stereo partly drawn) | – | > 50000 | 210 | – | –
21 | CC(C)C[C@H](NC(=O)OCC(C)(C)Sc1cccc(F)c1)C(=O)N[C@@H](C[C@@H]1CCNC1=O)C(O)S(=O)(=O)O (stereo partly drawn) | 10 | > 50000 | – | 130 | selectivity ratio [13]: 3330
22 | CC(C)C[C@H](NC(=O)OCC(C)(C)S(=O)(=O)c1ccccc1)C(=O)N[C@H](C=O)C[C@@H]1CCNC1=O | – | > 50000 | 260 | 190 | –
23 | CC(C)C[C@H](NC(=O)OCC(C)(C)Oc1ccccc1)C(=O)N[C@H](C=O)C[C@@H]1CCNC1=O | – | > 50000 | 40 | 310 | –
24 | CC(C)C[C@H](NC(=O)OCC(C)(C)Sc1ccccc1)C(=O)N[C@@H](C[C@@H]1CCNC1=O)C(=O)C(=O)NC1CC1 | 50 | > 50000 | – | 210 | IC50 [5]: > 50000 nM; IC50 [6]: 2000 nM; IC50 [7]: > 50000 nM; IC50 [8]: 40 nM; IC50 [9]: > 50000 nM; IC50 [10]: > 50000 nM; IC50 [11]: > 50000 nM; EC50 [12]: 710 nM
25 | CC(C)C[C@H](NC(=O)OCC(C)(C)Oc1ccc(Cl)cc1)C(=O)N[C@@H](C[C@@H]1CCNC1=O)C(O)S(=O)(=O)O (stereo partly drawn) | – | > 50000 | 110 | 340 | –
26 | CC(C)C[C@H](NC(=O)OCCSc1ccccc1)C(=O)N[C@@H](C[C@@H]1CCNC1=O)C(O)S(=O)(=O)O (stereo partly drawn) | – | > 50000 | 140 | 310 | –
27 | CC(C)C[C@H](NC(=O)OCC(C)(C)Sc1ccc(F)cc1)C(=O)N[C@@H](C[C@@H]1CCNC1=O)C(O)S(=O)(=O)O (stereo partly drawn) | – | > 50000 | 150 | 270 | –
28 | [2H]C([2H])(OC(=O)N[C@@H](CC(C)C)C(=O)N[C@H](C=O)C[C@@H]1CCNC1=O)C(C)(C)Oc1cccc(Cl)c1 | – | > 50000 | 40 | 300 | –
29 | CC(C)C[C@H](NC(=O)OCC(C)(C)S(=O)(=O)c1ccccc1)C(=O)N[C@@H](C[C@@H]1CCNC1=O)C(O)S(=O)(=O)O (stereo partly drawn) | – | > 50000 | 280 | 200 | –
30 | [2H]C([2H])(OC(=O)N[C@@H](CC(C)C)C(=O)N[C@@H](C[C@@H]1CCNC1=O)C(O)S(=O)(=O)[O-])C(C)(C)Sc1ccccc1.[Na+] (stereo partly drawn) | 12 | > 50000 | 40 | 310 | selectivity ratio [13]: 3330
31 | CC(C)C[C@H](NC(=O)OCC(C)(C)[S+]([O-])c1ccccc1)C(=O)N[C@H](C=O)C[C@@H]1CCNC1=O (mixture of isomers) | – | > 50000 | 190 | 330 | –
32 | CC(C)C[C@H](NC(=O)OCC(C)(O)c1cccc(Cl)c1)C(=O)N[C@@H](C[C@@H]1CCNC1=O)C(O)S(=O)(=O)O (mixture of isomers) | 25 | > 50000 | 100 | 320 | –
33 | CC(C)C[C@H](NC(=O)OCC(C)(C)[S+]([O-])c1ccccc1)C(=O)N[C@@H](C[C@@H]1CCNC1=O)C(O)S(=O)(=O)O (mixture of isomers) | – | > 50000 | 250 | 350 | –
34 | CC(C)C[C@H](NC(=O)OCC(C)(O)c1cccc(Cl)c1)C(=O)N[C@H](C=O)C[C@@H]1CCNC1=O (mixture of isomers) | 25 | > 50000 | 120 | 290 | –
